From ChEMBL document CHEMBL3763099, “Synthesis and evaluation of 1,7-diheteroarylhepta-1,4,6-trien-3-ones as curcumin-based anticancer agents” (Eur J Med Chem, 2016)

Tests used:
Format in all cases: functional
[1] = Cytotoxicity against human PC3 cells assessed as inhibition of cell viability at 1 uM after 3 days by trypan blue dye exclusion assay; conditions: PC-3, 72 h
Method in brief: (§1)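 Viable cells were counted by trypan blue exclusion on an automated analyzer. Viability was taken as treated/vehicle viable cell count. The inhibitory rate is the control percentage viability minus the treated percentage viability. Variation between replicate experiments was at most 5%.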

[2] = Cytotoxicity against human PC3 cells assessed as inhibition of cell viability at 10 uM after 3 days by trypan blue dye exclusion assay; conditions: PC-3, 72 h; method in brief: as §1
LNCaP [3] = assay: Cytotoxicity against human LNCAP cells assessed as inhibition of cell viability at 10 uM after 3 days by trypan blue dye exclusion assay; conditions: 72 h; method in brief: as §1
[4] = Cytotoxicity against human DU145 cells assessed as inhibition of cell viability at 10 uM after 3 days by trypan blue dye exclusion assay; conditions: DU-145, 72 h; method in brief: as §1
[5] = Cytotoxicity against human DU145 cells assessed as inhibition of cell viability at 1 uM after 3 days by trypan blue dye exclusion assay; conditions: DU-145, 72 h; method in brief: as §1
HeLa [6] = assay: Cytotoxicity against human HeLa cells assessed as inhibition of cell viability at 10 uM after 3 days by trypan blue dye exclusion assay; conditions: 72 h; method in brief: as §1
HeLa [7] = assay: Cytotoxicity against human HeLa cells assessed as inhibition of cell viability at 1 uM after 3 days by trypan blue dye exclusion assay; conditions: 72 h; method in brief: as §1
LNCaP [8] = assay: Cytotoxicity against human LNCAP cells assessed as inhibition of cell viability at 1 uM after 3 days by trypan blue dye exclusion assay; conditions: 72 h; method in brief: as §1

Row | SMILES | inhibition at 1 µM [1] [%] | inhibition at 10 µM [2] [%] | inhibition at 10 µM (LNCaP [3]) [%] | inhibition at 10 µM [4] [%] | inhibition at 1 µM [5] [%] | inhibition at 10 µM (HeLa [6]) [%] | inhibition at 1 µM (HeLa [7]) [%] | inhibition at 1 µM (LNCaP [8]) [%]
1 | CCCCn1ccnc1/C=C/C=C/C(=O)/C=C/c1nccn1CCCC | 33 | 87 | 92 | 91 | 35 | 92 | 44 | 47
2 | O=C(/C=C/C=C/c1cccnc1)/C=C/c1cccnc1 | 24 | 86 | 61 | 87 | 24 | 97 | 20 | 2
3 | Cc1nc(C(F)(F)F)c(/C=C/C=C/C(=O)/C=C/c2sc(C)nc2C(F)(F)F)s1 | 24 | 88 | 92 | 80 | 13 | 96 | 12 | 37
4 | O=C(/C=C/C=C/c1nccs1)/C=C/c1nccs1 | 28 | 86 | 80 | 65 | 2 | 94 | 11 | 28
5 | CC(C)CCn1ccnc1/C=C/C=C/C(=O)/C=C/c1nccn1CCC(C)C | 32 | 89 | 75 | 88 | 32 | 95 | 31 | 33
6 | Cn1cc(Br)c(/C=C/C=C/C(=O)/C=C/c2nn(C)cc2Br)n1 | 25 | 91 | 63 | 86 | 42 | 95 | 52 | 38
7 | Cc1cc(/C=C/C=C/C(=O)/C=C/c2cc(C)on2)no1 | 25 | 88 | 70 | 79 | 25 | 97 | 17 | 13
8 | CC(C)CCn1c(/C=C/C=C/C(=O)/C=C/c2nc3ccccc3n2CCC(C)C)nc2ccccc21 | 58 | 93 | 60 | 97 | 21 | 97 | 53 | 15
9 | CCn1ccnc1/C=C/C=C/C(=O)/C=C/c1nccn1CC | 32 | 85 | 62 | 84 | 34 | 98 | 43 | 23
10 | O=C(/C=C/C=C/c1ccncc1)/C=C/c1ccncc1 | 33 | 84 | 50 | 81 | 60 | 95 | 22 | 20
11 | CCCCCCn1ccnc1/C=C/C=C/C(=O)/C=C/c1nccn1CCCCCC | 11 | 85 | 76 | 86 | 34 | 98 | 32 | 31
12 | O=C(/C=C/C=C/c1ccncc1F)/C=C/c1ccncc1F | 19 | 84 | 66 | 81 | 36 | 94 | 26 | 31
13 | Cn1ccnc1/C=C/C=C/C(=O)/C=C/c1nccn1C | 35 | 83 | 55 | 66 | 21 | 93 | 18 | 41
14 | CCCn1ccnc1/C=C/C=C/C(=O)/C=C/c1nccn1CCC | 23 | 91 | 95 | 84 | 25 | 98 | 34 | 38
15 | Cc1cccc(/C=C/C=C/C(=O)/C=C/c2cccc(C)n2)n1 | 35 | 91 | 57 | 75 | 12 | 94 | 40 | 50
16 | CCCCCCCn1ccnc1/C=C/C=C/C(=O)/C=C/c1nccn1CCCCCCC | 28 | 92 | 70 | 93 | 25 | 99 | 13 | 12
17 | CCCCCn1ccnc1/C=C/C=C/C(=O)/C=C/c1nccn1CCCCC | 36 | 86 | 94 | 88 | 43 | 95 | 39 | 44
18 | O=C(/C=C/C=C/c1ccccn1)/C=C/c1ccccn1 | 17 | 20 | 7.2 | 37 | 11 | 24 | 21 | 0
19 | CC(C)=CCn1ccnc1/C=C/C=C/C(=O)/C=C/c1nccn1CC=C(C)C | 35 | 87 | 70 | 75 | 0 | 94 | 66 | 38
20 | Cc1csc(/C=C/C=C/C(=O)/C=C/c2nc(C)cs2)n1 | 25 | 86 | 57 | 46 | 8 | 96 | 20 | 21
21 | COc1cc(/C=C/C(=O)CC(=O)/C=C/c2ccc(O)c(OC)c2)ccc1O [CURCUMIN] | 2.5 | 55 | 66 | 59 | 7 | 50 | 14 | 29
